In ChEMBL document CHEMBL3526048, “In vitro metabolism of rivoglitazone, a novel peroxisome proliferator-activated receptor γ agonist, in rat, monkey, and human liver microsomes and freshly isolated hepatocytes” (Drug Metab Dispos, 2011):

What was measured:
Type in all cases: ADME
Cytochrome P450 3A5 [1] = target: T1, Cytochrome P450 3A5 (Homo sapiens, UniProt P20815); experiment: (§1) Activity of human CYP3A5 expressed in microsomes isolated from baculovirus infected insect cell assessed as enzyme-mediated 2-hydroxy-3-(4-((6-methoxy-1-methyl-1H-benzo[d]imidazol-2-yl)methoxy)phenyl)propanamide formation at 20 uM after 2 hrs by radio-HPLC/LC-MS/MS analysis in presence of NADPH-generating system and NADPH-generating system/SAM
T1 sequence (P20815 whole entry): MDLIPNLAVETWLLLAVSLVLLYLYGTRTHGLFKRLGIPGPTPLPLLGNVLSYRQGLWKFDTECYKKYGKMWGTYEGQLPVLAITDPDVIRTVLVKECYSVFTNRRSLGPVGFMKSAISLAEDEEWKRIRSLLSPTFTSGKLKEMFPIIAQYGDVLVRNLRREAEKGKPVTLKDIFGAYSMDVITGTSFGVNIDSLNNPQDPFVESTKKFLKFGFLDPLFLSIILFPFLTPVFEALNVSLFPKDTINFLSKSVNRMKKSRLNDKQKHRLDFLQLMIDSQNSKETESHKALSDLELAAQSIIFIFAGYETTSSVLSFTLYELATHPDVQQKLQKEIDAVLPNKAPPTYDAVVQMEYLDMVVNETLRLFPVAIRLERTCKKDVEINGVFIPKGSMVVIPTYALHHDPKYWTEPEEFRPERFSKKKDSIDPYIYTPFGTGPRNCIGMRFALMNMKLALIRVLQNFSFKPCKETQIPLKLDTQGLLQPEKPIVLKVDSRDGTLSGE
Summary of the method: (§2)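 cDNA-expressed human CYP3A5 in baculovirus-insect-cell microsomes (1 mg/ml protein) was incubated with [¹⁴C]rivoglitazone (20 μM) in 50 mM potassium phosphate (pH 7.4) or 100 mM Tris-HCl (pH 7.5). NADPH-generating system: 2 mM NADP⁺, 20 mM glucose 6-phosphate, 2 units/ml G6PDH, 10 mM MgCl₂. Incubation ran 2 h at 37°C with shaking; insect-cell control supersomes served as control. Acetonitrile stop, supernatant concentrated, then radio-HPLC, LC-MS and LC-MS/MS.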

[2] = target: T2, UDP-glucuronosyltransferase 1A10 (Homo sapiens, UniProt Q9HAW8); experiment: Activity of human UGT1A10 expressed in microsomes isolated from baculovirus infected insect cell assessed as enzyme-mediated 2-mercapto-3-(4-((6-methoxy-1-methyl-1H-benzo[d]imidazol-2-yl)methoxy)phenyl)propanoic acid formation at 20 uM after 4 hrs by radio-HPLC/LC-MS/MS analysis in presence of UDPGA
T2 sequence (Q9HAW8 whole entry): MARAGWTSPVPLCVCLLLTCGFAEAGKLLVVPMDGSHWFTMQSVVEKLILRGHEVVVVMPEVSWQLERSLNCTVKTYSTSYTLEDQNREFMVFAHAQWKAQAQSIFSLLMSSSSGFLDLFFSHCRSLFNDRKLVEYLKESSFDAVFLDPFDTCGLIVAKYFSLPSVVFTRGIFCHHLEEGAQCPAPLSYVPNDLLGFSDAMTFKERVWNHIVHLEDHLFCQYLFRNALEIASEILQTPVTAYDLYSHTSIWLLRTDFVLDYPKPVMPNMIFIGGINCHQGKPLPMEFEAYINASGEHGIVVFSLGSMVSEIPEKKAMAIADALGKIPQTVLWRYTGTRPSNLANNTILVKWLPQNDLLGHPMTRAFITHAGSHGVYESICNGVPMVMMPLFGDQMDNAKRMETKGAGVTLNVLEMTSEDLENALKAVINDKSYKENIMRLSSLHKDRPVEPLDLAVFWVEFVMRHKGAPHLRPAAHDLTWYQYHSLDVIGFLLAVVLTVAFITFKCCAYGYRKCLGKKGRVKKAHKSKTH
Summary of the method: (§3)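 Alamethicin (50 μg/mg protein, 15 min on ice) pretreated expressed human UGT microsomes (1 mg/ml protein) from baculovirus-infected insect cells. Incubation with [¹⁴C]rivoglitazone (20 μM) in 100 mM Tris-HCl (pH 7.5) with 10 mM MgCl₂, started by 5 mM UDPGA, 4 h at 37°C with shaking. UGT insect-cell control supersomes were run alongside. Acetonitrile stop, concentrated supernatant analysed by radio-HPLC, LC-MS and LC-MS/MS.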

Cytochrome P450 3A4 = Cytochrome P450 3A4 (Homo sapiens, UniProt P08684); experiment: Activity of human CYP3A4 expressed in microsomes isolated from baculovirus infected insect cell assessed as enzyme-mediated 5-(4-((6-methoxy-1H-benzo[d]imidazol-2-yl)methoxy)benzyl)thiazolidine-2,4-dione formation at 20 uM after 2 hrs by radio-HPLC/LC-MS/MS analysis in presence of NADPH-generating system and NADPH-generating system/SAM
Sequence of Cytochrome P450 3A4 (P08684 whole entry): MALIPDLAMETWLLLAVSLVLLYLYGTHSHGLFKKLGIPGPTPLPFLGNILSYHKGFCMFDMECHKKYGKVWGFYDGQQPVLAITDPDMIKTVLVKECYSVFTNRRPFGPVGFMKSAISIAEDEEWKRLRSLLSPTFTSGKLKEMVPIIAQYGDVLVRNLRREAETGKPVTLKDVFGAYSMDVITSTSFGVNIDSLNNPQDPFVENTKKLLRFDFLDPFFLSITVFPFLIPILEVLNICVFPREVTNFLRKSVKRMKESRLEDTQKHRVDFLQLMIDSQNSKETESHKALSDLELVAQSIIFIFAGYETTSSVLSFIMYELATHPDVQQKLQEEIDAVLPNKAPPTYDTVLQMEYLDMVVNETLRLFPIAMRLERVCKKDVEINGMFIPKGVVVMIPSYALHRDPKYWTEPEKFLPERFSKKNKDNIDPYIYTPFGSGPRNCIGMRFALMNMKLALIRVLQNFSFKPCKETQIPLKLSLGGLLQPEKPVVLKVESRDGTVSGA

Cytochrome P450 3A5 [3] = target: T1, Cytochrome P450 3A5; experiment: as §1, with “2-mercapto-3-(4-((6-methoxy-1-methyl-1H-benzo[d]imidazol-2-yl)methoxy)phenyl)propanamide” for “2-hydroxy-3-(4-((6-methoxy-1-methyl-1H-benzo[d]imidazol-2-yl)methoxy)phenyl)propanamide”; summary of the method: as §2
[4] = target: T3, UDP-glucuronosyltransferase 1A3 (Homo sapiens, UniProt P35503); experiment: Activity of human UGT1A3 expressed in microsomes isolated from baculovirus infected insect cell assessed as enzyme-mediated 2-amino-3-((1-carboxy-2-(4-((6-methoxy-1-methyl-1H-benzo[d]imidazol-2-yl)methoxy)phenyl)ethyl)disulfanyl)propanoic acid formation at 20 uM after 4 hrs by radio-HPLC/LC-MS/MS analysis in presence of UDPGA and UDPGA/SAM; summary of the method: as §3
T3 sequence (P35503 whole entry): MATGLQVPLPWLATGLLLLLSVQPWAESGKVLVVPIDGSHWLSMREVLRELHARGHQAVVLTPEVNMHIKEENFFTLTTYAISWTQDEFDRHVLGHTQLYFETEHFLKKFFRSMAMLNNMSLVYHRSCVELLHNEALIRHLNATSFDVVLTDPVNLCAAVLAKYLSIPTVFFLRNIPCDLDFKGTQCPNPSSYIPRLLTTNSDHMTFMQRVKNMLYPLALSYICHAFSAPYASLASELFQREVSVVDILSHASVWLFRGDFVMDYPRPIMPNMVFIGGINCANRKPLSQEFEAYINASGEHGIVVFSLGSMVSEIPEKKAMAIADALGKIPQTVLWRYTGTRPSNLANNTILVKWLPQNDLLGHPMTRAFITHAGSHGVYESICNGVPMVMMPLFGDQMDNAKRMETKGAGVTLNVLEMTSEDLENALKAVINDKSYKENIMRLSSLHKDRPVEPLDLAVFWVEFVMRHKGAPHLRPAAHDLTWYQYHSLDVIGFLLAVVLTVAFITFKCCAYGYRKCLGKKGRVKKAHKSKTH

Cytochrome P450 3A5 [5] = target: T1, Cytochrome P450 3A5; experiment: Activity of human CYP3A5 expressed in microsomes isolated from baculovirus infected insect cell assessed as enzyme-mediated 2-mercapto-3-(4-((6-methoxy-1-methyl-1H-benzo[d]imidazol-2-yl)methoxy)phenyl)propanoic acid formation at 20 uM after 2 hrs by radio-HPLC/LC-MS/MS analysis in presence of NADPH-generating system; summary of the method: as §2
Liver microsome [6] = experiment: Drug metabolism in Sprague-Dawley rat liver microsomes assessed as formation of 2-((4-((2,4-dioxothiazolidin-5-yl)methyl)phenoxy)methyl)-1-methyl-1H-benzo[d]imidazol-6-yl hydrogen sulfate at 20 uM by radio-HPLC/LC-MS/MS analysis
Cytochrome P450 1A2 = target: T4, Cytochrome P450 1A2 (Homo sapiens, UniProt P05177); experiment: Activity of human CYP1A2 expressed in microsomes isolated from baculovirus infected insect cell assessed as enzyme-mediated 3-(4-((6-methoxy-1-methyl-1H-benzo[d]imidazol-2-yl)methoxy)phenyl)-2-(methylsulfonyl)propanamide formation at 20 uM after 2 hrs by radio-HPLC/LC-MS/MS analysis in presence of NADPH-generating system/SAM
T4 sequence (P05177 whole entry): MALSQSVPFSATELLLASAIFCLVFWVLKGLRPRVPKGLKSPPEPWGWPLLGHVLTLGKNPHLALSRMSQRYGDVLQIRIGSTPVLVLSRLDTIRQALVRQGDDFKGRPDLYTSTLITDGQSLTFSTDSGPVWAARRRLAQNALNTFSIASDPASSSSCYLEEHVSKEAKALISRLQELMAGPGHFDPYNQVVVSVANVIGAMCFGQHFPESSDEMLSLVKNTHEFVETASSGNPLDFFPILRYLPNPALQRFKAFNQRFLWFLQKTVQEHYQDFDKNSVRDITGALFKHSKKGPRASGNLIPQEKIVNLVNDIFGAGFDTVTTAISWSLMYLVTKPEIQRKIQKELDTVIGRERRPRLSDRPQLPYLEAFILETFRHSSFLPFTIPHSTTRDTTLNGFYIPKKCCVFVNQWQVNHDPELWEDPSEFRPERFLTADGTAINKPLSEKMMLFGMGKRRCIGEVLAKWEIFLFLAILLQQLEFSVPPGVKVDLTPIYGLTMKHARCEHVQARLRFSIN

Liver microsome [7] = experiment: Drug metabolism in Sprague-Dawley rat liver microsomes assessed as formation of 3-(4-((6-methoxy-1-methyl-1H-benzo[d]imidazol-2-yl)methoxy)phenyl)-2-(methylthio)propanamide at 20 uM after 2 hrs by radio-HPLC/LC-MS/MS analysis in presence of NADPH-generating system/SAM

- Drug metabolism (Cytochrome P450 3A5 [1]): metabolite_detected
- Drug metabolism [2]: metabolite_not_detected
- Drug metabolism (Cytochrome P450 3A4): metabolite_detected
- Drug metabolism (Cytochrome P450 3A5 [3]): metabolite_detected
- Drug metabolism [4]: metabolite_not_detected
- Drug metabolism (Cytochrome P450 3A5 [5]): metabolite_detected
- Drug metabolism (Liver microsome [6]): metabolite_not_detected
- Drug metabolism (Cytochrome P450 1A2): metabolite_not_detected
- Drug metabolism (Liver microsome [7]): metabolite_detected
Structure (SMILES): COc1ccc2nc(COc3ccc(C[14CH]4SC(=O)NC4=O)cc3)n(C)c2c1.Cl (racemic)
